In ChEMBL document CHEMBL1153248, “Inhibition of Yersinia protein tyrosine phosphatase by phosphonate derivatives of calixarenes” (Bioorg Med Chem Lett, 2010):
Calls of active or inactive are those of the source. The rule behind the calls is not given here.

What was measured:
[1] = Inhibition of Yersinia PTP
In short: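 Recombinant Yop51* enzyme; p-nitrophenyl phosphate at 0.5–4.0 mM in 0.05 M BISTRIS pH 6.5 with 100 mM NaCl, 0.05% Brij-35, 0.6 vol% DMSO, 0.4 mM EDTA and 1 mM DTT. Substrate and inhibitor were preincubated 5 min at 30 °C, then enzyme was added. Initial rates were read as p-nitrophenol A410 (ε 18,300 M⁻¹ cm⁻¹). Ki came from Lineweaver–Burk analysis at several inhibitor levels, reported as mean and standard deviation.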

[2] = target: Receptor-type tyrosine-protein phosphatase beta (Homo sapiens, UniProt P23467); assay: Inhibition of human recombinant PTPbeta
In short: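 Human recombinant PTPβ; 1 mM p-nitrophenyl phosphate preincubated 5 min at 30 °C with varying inhibitor concentrations in 0.05 M BISTRIS pH 7.0 with 100 mM NaCl, 0.05% Brij-35, 0.8 vol% DMSO and 1 mM diethylenetriamine pentaacetic acid. Enzyme was added to start the reaction and A410 was followed over time. IC50 is the concentration halving activity after 5 min. For competitive inhibition, Ki was taken as ½ IC50 at substrate equal to Km.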

[3] = organism: Homo sapiens; assay: Inhibition of human PP1 at 50 uM
[4] = Selectivity for human recombinant PTPbeta over Yersinia PTP

Chain of Receptor-type tyrosine-protein phosphatase beta (P23467 whole entry): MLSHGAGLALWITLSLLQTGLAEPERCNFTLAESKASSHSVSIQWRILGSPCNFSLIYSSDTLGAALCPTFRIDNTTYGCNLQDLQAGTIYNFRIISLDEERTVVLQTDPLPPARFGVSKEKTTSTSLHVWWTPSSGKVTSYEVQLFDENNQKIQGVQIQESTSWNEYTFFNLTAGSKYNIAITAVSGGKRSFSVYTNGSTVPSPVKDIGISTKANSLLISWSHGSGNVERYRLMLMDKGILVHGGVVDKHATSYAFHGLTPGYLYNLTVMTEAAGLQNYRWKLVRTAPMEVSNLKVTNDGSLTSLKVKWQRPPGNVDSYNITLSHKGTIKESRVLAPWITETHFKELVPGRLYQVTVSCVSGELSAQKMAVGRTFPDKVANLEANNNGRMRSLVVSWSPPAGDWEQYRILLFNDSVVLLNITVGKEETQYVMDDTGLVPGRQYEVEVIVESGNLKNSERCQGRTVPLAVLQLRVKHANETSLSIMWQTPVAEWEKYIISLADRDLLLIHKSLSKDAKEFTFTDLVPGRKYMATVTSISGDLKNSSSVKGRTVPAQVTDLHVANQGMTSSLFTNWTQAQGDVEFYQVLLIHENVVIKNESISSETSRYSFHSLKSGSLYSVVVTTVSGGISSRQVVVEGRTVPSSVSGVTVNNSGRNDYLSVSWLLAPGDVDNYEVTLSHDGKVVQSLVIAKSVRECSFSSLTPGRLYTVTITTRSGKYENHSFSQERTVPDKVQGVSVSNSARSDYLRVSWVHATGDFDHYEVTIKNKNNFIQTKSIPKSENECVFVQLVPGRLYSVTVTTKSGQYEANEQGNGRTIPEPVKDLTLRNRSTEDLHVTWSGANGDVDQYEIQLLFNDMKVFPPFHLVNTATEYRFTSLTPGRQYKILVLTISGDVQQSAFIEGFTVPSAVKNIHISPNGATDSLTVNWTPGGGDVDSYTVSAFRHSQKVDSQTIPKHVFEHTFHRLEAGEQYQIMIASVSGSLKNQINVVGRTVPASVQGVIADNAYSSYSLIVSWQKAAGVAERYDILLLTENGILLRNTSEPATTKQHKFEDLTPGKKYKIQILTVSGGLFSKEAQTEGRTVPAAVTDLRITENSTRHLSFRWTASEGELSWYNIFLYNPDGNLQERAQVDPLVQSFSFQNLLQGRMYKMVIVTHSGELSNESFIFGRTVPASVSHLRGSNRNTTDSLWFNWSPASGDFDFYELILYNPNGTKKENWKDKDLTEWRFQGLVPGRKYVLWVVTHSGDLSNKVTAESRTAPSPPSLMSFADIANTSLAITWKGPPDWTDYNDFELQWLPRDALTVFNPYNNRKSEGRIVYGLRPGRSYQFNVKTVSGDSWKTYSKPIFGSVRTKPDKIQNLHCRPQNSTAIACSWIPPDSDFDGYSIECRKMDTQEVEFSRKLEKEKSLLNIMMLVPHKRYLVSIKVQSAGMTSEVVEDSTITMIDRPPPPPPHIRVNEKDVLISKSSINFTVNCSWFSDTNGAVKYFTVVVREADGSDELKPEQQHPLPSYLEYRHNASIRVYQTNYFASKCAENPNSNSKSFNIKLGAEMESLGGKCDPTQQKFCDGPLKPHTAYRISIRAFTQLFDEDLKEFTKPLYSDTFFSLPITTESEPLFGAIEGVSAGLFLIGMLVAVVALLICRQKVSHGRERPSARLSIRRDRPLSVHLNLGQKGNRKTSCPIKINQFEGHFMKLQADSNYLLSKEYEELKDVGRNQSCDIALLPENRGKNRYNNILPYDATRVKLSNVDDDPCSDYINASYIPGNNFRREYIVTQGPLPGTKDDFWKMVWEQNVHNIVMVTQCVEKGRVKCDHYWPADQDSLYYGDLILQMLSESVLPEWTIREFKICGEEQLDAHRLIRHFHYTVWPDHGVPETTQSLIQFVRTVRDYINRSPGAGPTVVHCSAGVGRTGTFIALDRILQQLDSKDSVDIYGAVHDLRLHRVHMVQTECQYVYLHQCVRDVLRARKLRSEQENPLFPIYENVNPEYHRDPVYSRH

Compound | Ki [1] [µM] | IC50 [2] [µM] | Activity [3] | fold change (FC) [4]
O=P(O)(O)Cc1cc2c(O)c(c1)Cc1cc(CP(=O)(O)O)cc(c1O)Cc1cc(CP(=O)(O)O)cc(c1O)Cc1cc(CP(=O)(O)O)cc(c1O)C2 | 0.92 | 3.8 | inactive | –
O=P(O)(O)Cc1cc2c(O)c(c1)Sc1cc(CP(=O)(O)O)cc(c1O)Sc1cc(CP(=O)(O)O)cc(c1O)Sc1cc(CP(=O)(O)O)cc(c1O)S2 | 0.22 | 0.13 | inactive | 3
O=P(O)(O)C(c1ccc(O)cc1)P(=O)(O)O | 570 | – | – | –
O=P(O)(O)C(c1cc2c(O)c(c1)Cc1cc(C(P(=O)(O)O)P(=O)(O)O)cc(c1O)Cc1cc(C(P(=O)(O)O)P(=O)(O)O)cc(c1O)Cc1cc(C(P(=O)(O)O)P(=O)(O)O)cc(c1O)C2)P(=O)(O)O | 40 | – | – | –
CCCOc1c2cccc1Cc1cc(C(P(=O)(O)O)P(=O)(O)O)cc(c1O)Cc1cccc(c1OCCC)Cc1cc(C(P(=O)(O)O)P(=O)(O)O)cc(c1O)C2 | 1.4 | 32 | inactive | –
CCCOc1c2cccc1Cc1cc(C(P(=O)(O)O)P(=O)(O)O)cc(c1O)Cc1cccc(c1OCCC)Cc1cccc(c1O)C2 | 7.1 | – | – | –
